# Columns and labels:
# [1] = target: T1, Sodium-dependent dopamine transporter (Rattus norvegicus, UniProt P23977); experiment: Inhibition constant of high-affinity dopamine uptake
# Summary of the method: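 Crude synaptosomes from adult male Long-Evans rat forebrain (Gray–Whittaker method) were incubated with [3H]dopamine (0.72 Ci/mmol) for 3 min at 30 °C alongside 0 °C blanks, with inhibitor at 5–10 concentrations between 10 µM and 10 mM. Uptake was stopped on ice and pellets were washed in KRB. IC50 came from regression or Hill plots, and Ki from Cheng–Prusoff using dopamine Km 1.4 µM.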
# [2] = target: T2, Sodium-dependent serotonin transporter (Rattus norvegicus, UniProt P31652); experiment: Inhibition constant of high-affinity 5-HT uptake
# Summary of the method: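 Rat forebrain crude synaptosomes took up [3H]serotonin (0.727 Ci/mmol) for 3 min at 30 °C, with and without inhibitor, as for the choline assay. IC50 came from nonlinear regression or Hill plots over 5–10 inhibitor concentrations. Ki was derived with Cheng-Prusoff, using the serotonin transport Km measured over 10 nM to […] substrate.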
# [3] = target: T2, Sodium-dependent serotonin transporter; experiment: Inhibition of high affinity 5-HT uptake at concentration of 1 uM; format: functional
# [4] = target: T1, Sodium-dependent dopamine transporter; experiment: (§1) Inhibition of high affinity dopamine uptake at concentration of 1 uM; format: functional
# Rattus norvegicus [5] = organism: Rattus norvegicus; experiment: Michaelis-Menten constant was reported for high affinity transport of choline; format: functional
# Summary of the method: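 Rat forebrain crude synaptosome aliquots (0.27–0.3 mg protein) were equilibrated at 30 °C. [3H]choline was added at 10 nM to 10 μM and uptake run 3 min, within the linear range. Parallel 0 °C incubations corrected for nonspecific binding and diffusion. Reactions were stopped by ice cooling, centrifuged at 800g, and the pellets washed with ice-cold KRB.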
# Rattus norvegicus [6] = organism: Rattus norvegicus; experiment: as §1; format: functional
# [7] = substrate: C[N+](C)(C)CC(O)c1ccc(O)c(O)c1
# [8] = substrate: C[N+](C)(C)CC(O)c1ccc(O)c(O)c1; remark: listed apart in the source
# [9] = substrate: C[N+](C)(C)CC(O)c1ccc(O)c(O)c1; remark: listed apart in the source
# [10] = substrate: C[N+](C)(C)CC(O)c1ccc(O)c(O)c1; remark: listed apart in the source
# [11] = substrate: C[N+](C)(C)CC(O)c1ccc(O)c(O)c1; remark: listed apart in the source
# [12] = substrate: C[N+](C)(C)CC(O)c1ccc(O)c(O)c1; remark: listed apart in the source
molecule,measurement,setting,value
C[N+](C)(C)CC(O)c1ccc(O)c(O)c1 (centres undefined) [CATECHOLINE],Ki,[1],530 µM
same,Ki,[2],390 µM
same,IC50,[3],3600 µM
same,IC50,[4],949 µM
C[N+](C)(C)c1cccc(O)c1O,Km,Rattus norvegicus [5],1000 µM
same,Ki,[2],90 µM
same,IC50,[3],213 µM
same,IC50,Rattus norvegicus [6],196 µM
"Sodium-dependent serotonin transporter (Rattus norvegicus), P31652 (protein) METTPLNSQKVLSECKDREDCQENGVLQKGVPTTADRAEPSQISNGYSAVPSTSAGDEASHSIPAATTTLVAEIRQGERETWGKKMDFLLSVIGYAVDLGNIWRFPYICYQNGGGAFLLPYTIMAIFGGIPLFYMELALGQYHRNGCISIWRKICPIFKGIGYAICIIAFYIASYYNTIIAWALYYLISSLTDRLPWTSCTNSWNTGNCTNYFAQDNITWTLHSTSPAEEFYLRHVLQIHQSKGLQDLGTISWQLTLCIVLIFTVIYFSIWKGVKTSGKVVWVTATFPYIVLSVLLVRGATLPGAWRGVVFYLKPNWQKLLETGVWVDAAAQIFFSLGPGFGVLLAFASYNKFNNNCYQDALVTSVVNCMTSFVSGFVIFTVLGYMAEMRNEDVSEVAKDAGPSLLFITYAEAIANMPASTFFAIIFFLMLITLGLDSTFAGLEGVITAVLDEFPHIWAKRREWFVLIVVITCVLGSLLTLTSGGAYVVTLLEEYATGPAVLTVALIEAVAVSWFYGITQFCSDVKEMLGFSPGWFWRICWVAISPLFLLFIICSFLMSPPQLRLFQYNYPHWSIVLGYCIGMSSVICIPTYIIYRLISTPGTLKERIIKSITPETPTEIPCGDIRMNAV",Vmax (pM min-1 mg-1),[7],23
same,Km,[8],150 µM
"Sodium-dependent dopamine transporter (Rattus norvegicus), P23977 (protein) MSKSKCSVGPMSSVVAPAKESNAVGPREVELILVKEQNGVQLTNSTLINPPQTPVEAQERETWSKKIDFLLSVIGFAVDLANVWRFPYLCYKNGGGAFLVPYLLFMVIAGMPLFYMELALGQFNREGAAGVWKICPVLKGVGFTVILISFYVGFFYNVIIAWALHYFFSSFTMDLPWIHCNNTWNSPNCSDAHASNSSDGLGLNDTFGTTPAAEYFERGVLHLHQSRGIDDLGPPRWQLTACLVLVIVLLYFSLWKGVKTSGKVVWITATMPYVVLTALLLRGVTLPGAMDGIRAYLSVDFYRLCEASVWIDAATQVCFSLGVGFGVLIAFSSYNKFTNNCYRDAIITTSINSLTSFSSGFVVFSFLGYMAQKHNVPIRDVATDGPGLIFIIYPEAIATLPLSSAWAAVFFLMLLTLGIDSAMGGMESVITGLVDEFQLLHRHRELFTLGIVLATFLLSLFCVTNGGIYVFTLLDHFAAGTSILFGVLIEAIGVAWFYGVQQFSDDIKQMTGQRPNLYWRLCWKLVSPCFLLYVVVVSIVTFRPPHYGAYIFPDWANALGWIIATSSMAMVPIYATYKFCSLPGSFREKLAYAITPEKDHQLVDRGEVRQFTLRHWLLL",Vmax (pM min-1 mg-1),[9],53
same,Km,[10],1400 µM
"Sodium- and chloride-dependent creatine transporter 1 (Rattus norvegicus), P28570 (protein) MAKKSAENGIYSVSGDEKKGPLIVSGPDGAPSKGDGPAGLGAPSSRLAVPPRETWTRQMDFIMSCVGFAVGLGNVWRFPYLCYKNGGGVFLIPYVLIALVGGIPIFFLEISLGQFMKAGSINVWNICPLFKGLGYASMVIVFYCNTYYIMVLAWGFYYLVKSFTTTLPWATCGHTWNTPDCVEIFRHEDCANASLANLTCDQLADRRSPVIEFWENKVLRLSTGLEVPGALNWEVTLCLLACWVLVYFCVWKGVKSTGKIVYFTATFPYVVLVVLLVRGVLLPGALDGIIYYLKPDWSKLGSPQVWIDAGTQIFFSYAIGLGALTALGSYNRFNNNCYKDAIILALINSGTSFFAGFVVFSILGFMATEQGVHISKVAESGPGLAFIAYPRAVTLMPVAPLWAALFFFMLLLLGLDSQFVGVEGFITGLLDLLPASYYFRFQREISVALCCALCFVIDLSMVTDGGMYVFQLFDYYSASGTTLLWQAFWECVVVAWVYGADRFMDDIACMIGYRPCPWMKWCWSFFTPLVCMGIFIFNVVYYKPLVYNNTYVYPWWGEAMGWAFALSSMLCVPLHLLGCLLRAKGTMAERWQHLTQPIWGLHHLEYRAQDADVRGLTTLTPVSESSKVVVVESVM",Vmax (pM min-1 mg-1),[11],22
same,Km,[12],2040 µM

# Reference: ChEMBL document CHEMBL1126723, “Inhibition and inactivation of presynaptic cholinergic markers using redox-reactive choline analogs” (J Med Chem, 1993)
